Data as given in ChEMBL document CHEMBL4513216, “Probing the Open Global Health Chemical Diversity Library for Multistage-Active Starting Points for Next-Generation Antimalarials” (ACS Infect Dis, 2020).

Assay: Toxicity liver stage against HepG2, at 10uM
Format: cell-based
Set-up: test concentration 10 uM, cell line HepG2-A16-CD81EGFP
Settings: human, HepG2-A16-CD81EGFP cells; read-out: INHIBITION
Procedure, shortened: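 Uninfected HepG2-A16-CD81EGFP cells, 3 × 10^3 per well, 1536-well, plated on prespotted compound at 10 μM final, parasite-free screening media added to match infected plates; puromycin 10 μM positive, DMSO 0.5% negative; run in parallel with 48 h PbLuc assay at 37 °C, 5% CO2; viability by CellTiter-Glo luminescence, normalized to controls.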

Structure (SMILES)	cytotoxicity at 10 µM
O=C1CCC(=O)c2oc3ccccc3c2N1	4.34%
Cc1cccc(O[C@H]2COCCN(C3CCC3)C2)n1	-4.81%
CN1CCOC[C@H]1c1nc(-c2ccccc2)c[nH]1	-7.24%
COc1ccc(-c2noc([C@@H](C)NC(=O)NC(C)(C)C)c2C(=O)O)cc1	-1.63%
COc1ccc(CN2C[C@H]3CN(C(=O)c4ccno4)CCN3C2=O)cc1	-4.23%
CN1[C@@H](CCC(=O)NCc2ccc(F)cc2)CNC(=O)[C@H]2NCC[C@H]21	7.6%
Cc1cccc(CNC[C@H]2Cn3cc(-c4ccccc4)nc3CO2)n1	-2.59%
COc1cccc(-c2nc(C)c(C(=O)N[C@H](CO)CC(C)C)s2)c1	5.08%
Cc1cccc2c1N(C)C(=O)C21CC(=O)Nc2c1cnn2C(C)(C)C (stereo not given)	-1.65%
Cc1nn2cnnc2c(C)c1CCC(=O)Nc1nnc(C(C)C)s1	-3.25%
CC(C)c1sc(Cl)nc1C(=O)NCc1ccncc1	0.649%
Cn1c(-c2ccccc2)nn(CCNS(=O)(=O)c2ccccc2Cl)c1=O	-2.85%
Cn1cnc2c1C(C(=O)N1CCCC1)N(S(C)(=O)=O)CC2 (stereo not given)	6.22%
O=C1NCCO[C@H]2CN(C(=O)CCc3ccc(Cl)cc3)CC[C@@H]12	11.1%
Cc1noc(C)c1CN1C[C@@H]2COC[C@]2(COc2ccc(C#N)cn2)C1	9.49%
Cc1ccoc1C(=O)N1C[C@@H]2COC[C@]2(CNS(C)(=O)=O)C1	-1.14%
O=C(c1cc(-n2cccc2)ccc1Cl)N1CCC2(CC1)OCCO2	-7.58%
Cn1nc(C(=O)NN2CCOCC2)c(Cl)c1C(F)(F)F	2.99%
CCCn1nnc(NCc2cc(Br)cc(Br)c2OC)n1	12.6%
CSc1ncnc(NCc2ccccc2F)c1C#N	1.67%
CCC(=O)NCCNC(=O)c1nn(C)c(C)c1Cl	5.05%
CCC(=O)Nc1nnc(CCOc2ccccc2OC)s1	2.38%

Structure (SMILES)	cytotoxicity at 10 µM
CN1CCCCC(C2CCN(S(=O)(=O)c3cn(C)cn3)CC2)C1=O (stereo not given)	3.13%
CC(C)(C)c1ccc(C(=O)NCCCNC(=O)c2cnccn2)cc1	6.58%
Cc1n[nH]c(C)c1CC(=O)N1CCC(O)(CN2CCOCC2)C1 (stereo not given)	3.1%
CNc1cc(C(=O)N2CCOC(C(=O)NC3CCCC3)C2)ccn1 (stereo not given)	8.16%
CO[C@H]1CN(S(=O)(=O)c2ccc(F)cc2)C[C@@]12CCCO2	13.2%
Cc1cccc(C(=O)N2CC(Cc3nccc4ccn(C)c34)C2)n1	-40.5%
CC(C)CC(=O)N1CCN(Cc2cc(-c3ccncc3)nn2C)CC1	-23.2%
CCc1ncnc(N2CCCC(c3cc(C(N)=O)[nH]n3)C2)c1F (stereo not given)	-4.68%
CC(NCc1ccccn1)c1ccc(N2CCN(C)CC2)c(F)c1 (stereo not given)	-7.85%
CC(C)c1nc(CC(=O)N2CCN(C)CC2c2ccccc2)cs1 (stereo not given)	-12.6%
CC(C(=O)N(Cc1ccc(C#N)cc1)CC(F)(F)F)S(C)(=O)=O (stereo not given)	-2.6%
O=C1CC(N(C(=O)Cc2csc(-c3ccccc3)n2)C2CC2)C(=O)N1 (stereo not given)	3.51%
O=c1[nH]cnc2c1CCN(S(=O)(=O)c1cccc(OC(F)(F)F)c1)C2	-2.87%
Cc1cc(C(=O)NCCSC2CCCC2)no1	-2.21%
Cc1cc(C(=O)N2CCNC(=O)C2)c(C)n1CC(F)(F)F	0.962%
CN1CCN(CCOc2ccc(NC(=O)c3ccc[nH]3)cc2)CC1	-3.26%
O=C(OCCNc1ncccn1)c1ccc(Cl)s1	-2.43%
CC(C)(C)C1CCC(O)(CNC(=O)CCS(C)(=O)=O)CC1 (stereo not given)	6.51%
COc1ccc(Cl)cc1CCNC(=O)NCc1ncnn1C	2.06%
CC(NC(=O)N1CCCCCC1)c1ccc(S(N)(=O)=O)cc1 (stereo not given)	-6.06%
CN1N=C(C(=O)N2CCN(c3ncccc3Cl)CC2)CCC1=O	0.0793%
O=C(NCCC(=O)N1CCCC1)C(OC1CCCC1)c1ccccc1 (stereo not given)	-4.36%

Structure (SMILES)	cytotoxicity at 10 µM
CCNC(=O)NC(=O)CNc1cc(C(=O)OC)cc(C(F)(F)F)c1	-7.03%
CN1CCCN(c2nc3c(cnn3C(C)(C)C)c(=O)[nH]2)CC1	-11.9%
CC(C)c1nc(C2CCCN(c3ncccn3)C2)no1 (stereo not given)	12.4%
O=C(NCC(O)COc1ccccc1)C1(c2ccc(F)cc2)CC1 (stereo not given)	1.3%
c1cc(-c2noc(-c3cc(C4CC4)on3)n2)cc(N2CCCCC2)n1	4.64%
CCCNC(=O)CN1CCN(c2nc(CC)ns2)CC1	-3.53%
O=C(CNc1cc2c(cc1Cl)OCCO2)NCC(F)(F)F	0.49%
CN(C)C(=O)CCS(=O)(=O)Cc1coc(-c2ccc(F)cc2)n1	-2.26%
Cc1cccc(CNC(=O)Nc2ccn(CCN(C)C)n2)c1	-4.47%
CN(CCc1ccncc1)C(=O)C1CSCN1C(=O)CC(C)(C)C (stereo not given)	10.2%
N#Cc1ccc(N2CCC(c3nc(C(F)(F)F)c[nH]3)CC2)nc1	-7.09%
Cc1nsc(NC2CC(=O)N(C(C)(C)C)C2)n1 (stereo not given)	-8.52%
COc1ncnc(N(C)C)c1NC(=O)Cc1c[nH]c2ccc(F)cc12	-4.2%
O=C(CNc1cc(Br)ccc1Br)NC1CCS(=O)(=O)C1 (stereo not given)	-5.88%
O=C(Nc1ccc2c(c1)OC1(CCCCC1)O2)c1ccc(=O)[nH]n1	14.1%
CC1CCN(C(=O)C(C)N2CCN(c3nccs3)CC2)CC1 (stereo not given)	0.583%
CCCN(Cc1cnn(C)c1)CC1CCCN(S(C)(=O)=O)C1 (stereo not given)	15.1%
CC(=O)N1CCN(C(=O)CNc2ccc3sccc3c2)CC1	0.335%
CCN(Cc1cnn(C)c1)C(=O)c1ccccc1O	1.89%
CC(C)(C)CC(=O)N1CSCC1C(=O)NCc1cccc(C#N)c1 (stereo not given)	-9.78%
O=C(CSc1nnc[nH]1)NCc1sccc1Br	0.388%
N#Cc1ccc(N2CCN(c3ccc4nncn4n3)CC2)nc1	-13.3%

Structure (SMILES)	cytotoxicity at 10 µM
O=c1oc(-c2cccs2)nn1CC(O)c1ccc(F)cc1 (stereo not given)	20.4%
CC(OCC(F)(F)F)C(=O)N1CCCCC1 (stereo not given)	-3.45%
CCn1cncc1-c1nc2c([nH]1)CC(C)(C)CNC2=O	7.51%
Cc1noc(C)c1CNC(=O)c1cn(CCC2CCCCN2)nn1 (stereo not given)	0.872%
CC(C)C(=O)N1CCN(C(=O)c2cc(Cl)no2)[C@H]2CS(=O)(=O)C[C@H]21	8.48%
COc1ccc(C(C(=O)O)N(C)Cc2ccon2)cc1Cl (stereo not given)	-5.02%
Cc1cc(CN2CCN(C(=O)C3CCC3)[C@@H]3CS(=O)(=O)C[C@@H]32)ccc1F	0.66%
Cc1ccc(C(=O)N2CCc3ncccc3C2)cc1N1CCNC1=O	-4.33%
COc1ccc(OC)c(C2CCN(C(=O)CCc3n[nH]c(N)n3)C2)c1 (stereo not given)	5.27%
c1cnnc(-c2noc(COCC3CCCO3)n2)c1 (stereo not given)	2.66%
Cc1ccnc(NCC2(N(C)C)CCOCC2)n1	3.81%
CCn1nc(C)c(CN(CCOC)C(=O)c2cnc(C)nc2O)c1C	-2.27%
COc1cccc(N2CCN(Cc3ccc4ccn(C)c4c3)CC2=O)c1	17.3%
Cc1nn(C)c2nc(N(Cc3ccncc3)CC3CCCO3)sc12 (stereo not given)	9.42%
CCc1nc(C)c([C@H]2CN(C)C[C@@H]2C(=O)Nc2ccc3[nH]ncc3c2)[nH]1	-1.67%
COC(=O)c1ccc2ccn(CC3CCCCO3)c(=O)c2c1 (stereo not given)	-0.551%
CN1CCCN(C(=O)c2cnc(C(C)(C)C)nc2O)CC1	-0.0816%
CN(Cc1cc(-c2ccncc2)no1)Cc1nccn1C	0.884%
CN(C)CCNc1cc(-c2ccc[nH]c2=O)c2cc[nH]c2n1	9.26%
Cc1nc(C)n(CCNC(=O)C(C)n2ccnc2C(C)C)n1 (stereo not given)	-6.57%
Cc1ccsc1[C@@H]1CCN(C(=O)CCOc2ccccc2)C[C@H]1O	-0.602%
CC(C)N1CCCC(CN(C)c2ccc(Cn3ccnc3)cn2)C1 (stereo not given)	-127%

Structure (SMILES)	cytotoxicity at 10 µM
CC(C)(C)c1ncc2c(n1)CN(C(=O)c1ccncc1)C2	-12.5%
Cn1c(Cn2ccnc2)nnc1C1CCN(Cc2cccnc2N)CC1	-8.37%
CN1CCN(C2CCN(CCOc3ccccc3F)CC2)C1=O	0.174%
Cc1nccn1C1CCCN(C(=O)c2ccc(N(C)C)nn2)C1 (stereo not given)	-17.7%
CCOc1ncccc1NC(=O)N1CCN(CC(=O)NC)CC1	-2.66%
CCOc1ncccc1CNc1nnc(C)c(C)c1C#N	-12.1%
O=C(NCCNC(=O)c1scnc1Cl)c1ccoc1	-7.91%
COCc1nc(C(=O)N2CCCC(n3ccnc3C)C2)cs1 (stereo not given)	-33.6%
Cc1cnn(CC2CCCN2CC(=O)Nc2cc(C)on2)c1 (stereo not given)	-26.7%
CCc1nc(CN2CCN(C(C)c3nc(C4CC4)no3)CC2)no1 (stereo not given)	-9.45%
CCc1n[nH]c(C2CN(C(=O)c3cscn3)CCO2)n1 (stereo not given)	5.08%
O=C(NCCc1ccn(-c2ccccc2)n1)N1CCCC(CO)C1 (stereo not given)	-23.1%
COc1ccnc(N2CCCN(C(=O)Cc3ccc(C)s3)CC2)n1	-2.12%
Cc1ccc(C(=O)Nc2cc(C(C)C)n[nH]2)cn1	55.8%
Cn1ccc(C(=O)N2CCN(CCc3ccccc3)CC2)cc1=O	5.8%
c1csc(CN2CCC3(COCCN(CC4CC4)C3)C2)n1 (stereo not given)	1.44%
Cc1nnc(N2C[C@@H](Oc3ccccn3)[C@H]3OCCC[C@H]32)s1	-5%
Cn1ccnc1C(=O)NCc1cnc2n1CCN(CC1CC1)CC2	5.93%
CCS(=O)(=O)N1C[C@H]2CCC[C@@]2(COc2ccccn2)C1	-4.09%
CCN1CCCn2c(nc(CNC(=O)c3cnoc3C)cc2=O)C1	6.13%
COCCN1C[C@@H]2CC[C@H]1CN(Cc1cc(=O)c3cc(C)ccc3[nH]1)C2	-5.31%
O[C@@H]1CC(CNCC2CCCC2)(COc2cccnc2)C[C@@H]1O (stereo not given in full)	-6.53%
